According to ChEMBL document CHEMBL1136025, “Inhibition of ADP-triggered blood platelet aggregation by diadenosine polyphosphate analogues” (Bioorg Med Chem Lett, 2002):

Species on record: Homo sapiens
Assay: The inhibitory concentration for the inhibition of ADP-Triggered Blood Platelet Aggregation
Assay type: functional
In short: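 Human citrated PRP from unmedicated healthy donors (200g, 10 min, rt spin); PPP from 1000g, 20 min. Serial dilutions in phosphate buffer pH 7.4 preincubated with PRP 30 min at rt, then ADP added. Aggregation followed 10 min at 37 °C, absorbance 595 nm every 30 s with shaking; buffer and PPP-only controls; AMP as positive control.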

Row | IC50 | Structure (SMILES)
1 | 40 µM | Nc1ncnc2c1ncn2[C@@H]1O[C@H](COP(O)(=S)OCP(=O)(O)COP(O)(=S)OC[C@H]2O[C@@H](n3cnc4c(N)ncnc43)[C@H](O)[C@@H]2O)[C@@H](O)[C@H]1O (stereo partly specified)
2 | 10 µM | Nc1ncnc2c1ncn2[C@@H]1O[C@H](COP(=S)(S)OCP(=O)(O)COP(=S)(S)OC[C@H]2O[C@@H](n3cnc4c(N)ncnc43)[C@H](O)[C@@H]2O)[C@@H](O)[C@H]1O (stereo partly specified)
3 | 80 µM | Nc1ncnc2c1ncn2[C@@H]1O[C@H](COP(=O)(O)OCP(=O)(O)COP(=O)(O)OC[C@H]2O[C@@H](n3cnc4c(N)ncnc43)[C@H](O)[C@@H]2O)[C@@H](O)[C@H]1O

The next lines start with the compound.

Row | Structure (SMILES) | IC50
4 | Nc1ncnc2c1ncn2[C@@H]1O[C@H](COP(O)(=S)OC(C(=O)O)C(OP(O)(=S)OC[C@H]2O[C@@H](n3cnc4c(N)ncnc43)[C@H](O)[C@@H]2O)C(=O)O)[C@@H](O)[C@H]1O (stereo partly specified) | 75 µM
5 | Nc1ncnc2c1ncn2[C@@H]1O[C@H](COP(O)(=S)OCC(OP(O)(O)=S)OP(O)(=S)OC[C@H]2O[C@@H](n3cnc4c(N)ncnc43)[C@H](O)[C@@H]2O)[C@@H](O)[C@H]1O (stereo partly specified) | > 160 µM
6 | Nc1ncnc2c1ncn2[C@@H]1O[C@H](COP(O)(=S)OCP(=O)(O)COP(O)(O)=S)[C@@H](O)[C@H]1O (stereo partly specified) | 13 µM
